Laboratory results: article PMC7983942 (Clinical Pharmacology and Therapeutics, 2020)
Where a chain is given by its changes, count along the chain named.

Tests used:
Assay type in all cases: in vitro ADME
OATP1B1*14 = target: T1, OATP1B1*14 (Homo sapiens, UniProt Q9Y6L6, N130D/P155T); experiment: Uptake into OATP1B1 variant-transfected vs wild-type HEK293 cells; settings: for Uptake ratio as percentage of OATP1B1*14 in the same experiment: OATP1B1*14 (reference); for Uptake ratio (vs. wild‐type HEK293 cells): OATP1B1*14, 2 minutes
T1 sequence (Q9Y6L6 1-691 N130D/P155T): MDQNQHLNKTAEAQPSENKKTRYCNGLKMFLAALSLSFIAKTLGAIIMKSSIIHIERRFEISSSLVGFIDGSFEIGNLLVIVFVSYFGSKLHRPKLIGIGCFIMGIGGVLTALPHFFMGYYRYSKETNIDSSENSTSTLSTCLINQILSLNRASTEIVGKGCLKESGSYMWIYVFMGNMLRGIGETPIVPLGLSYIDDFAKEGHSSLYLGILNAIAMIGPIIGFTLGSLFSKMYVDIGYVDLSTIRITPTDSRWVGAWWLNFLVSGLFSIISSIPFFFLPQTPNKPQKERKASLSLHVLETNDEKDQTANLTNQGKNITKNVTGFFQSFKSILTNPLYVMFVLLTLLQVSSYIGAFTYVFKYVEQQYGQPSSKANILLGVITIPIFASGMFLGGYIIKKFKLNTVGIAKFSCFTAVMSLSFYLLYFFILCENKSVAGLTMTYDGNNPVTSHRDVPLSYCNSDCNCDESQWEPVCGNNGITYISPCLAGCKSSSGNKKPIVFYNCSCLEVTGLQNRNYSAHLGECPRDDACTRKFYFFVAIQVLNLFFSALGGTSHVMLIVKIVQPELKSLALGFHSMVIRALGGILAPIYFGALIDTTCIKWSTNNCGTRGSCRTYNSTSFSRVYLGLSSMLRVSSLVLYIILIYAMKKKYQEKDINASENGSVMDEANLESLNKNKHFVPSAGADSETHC

OATP1B1*15 = target: T2, OATP1B1*15 (Homo sapiens, UniProt Q9Y6L6, N130D/V174A); experiment: Uptake into OATP1B1 variant-transfected vs wild-type HEK293 cells; settings: for Uptake ratio (vs. wild‐type HEK293 cells): 2 minutes
T2 sequence (Q9Y6L6 1-691 N130D/V174A): T1 sequence (Q9Y6L6 1-691 N130D/P155T) with T155P, V174A
Procedure, shortened: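 HEK293 cells stably expressing an OATP1B1 variant, alongside wild-type HEK293, were seeded at 0.5–1.2 × 10⁵ cells/well on poly-D-lysine plates. They grew 48 h at 37°C and 5% CO₂ in DMEM with 10% FBS, 1% pyruvate, nonessential amino acids and GlutaMAX. Substrate was 1 µM (0.5 µM where footnoted) for 2 min, then four ice-cold buffer washes and methanol lysis with internal standard. Uptake ratio (transfected/wild-type) is expressed as % of OATP1B1*14 in the same experiment; n=3 determinations.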

OATP1B3 = target: T3, OATP1B3 (Homo sapiens, UniProt Q9NPD5); experiment: Uptake into transporter-transfected vs wild-type HEK293 cells; settings: rosuvastatin 1 µM, two to four minutes
T3 sequence (Q9NPD5 1-702): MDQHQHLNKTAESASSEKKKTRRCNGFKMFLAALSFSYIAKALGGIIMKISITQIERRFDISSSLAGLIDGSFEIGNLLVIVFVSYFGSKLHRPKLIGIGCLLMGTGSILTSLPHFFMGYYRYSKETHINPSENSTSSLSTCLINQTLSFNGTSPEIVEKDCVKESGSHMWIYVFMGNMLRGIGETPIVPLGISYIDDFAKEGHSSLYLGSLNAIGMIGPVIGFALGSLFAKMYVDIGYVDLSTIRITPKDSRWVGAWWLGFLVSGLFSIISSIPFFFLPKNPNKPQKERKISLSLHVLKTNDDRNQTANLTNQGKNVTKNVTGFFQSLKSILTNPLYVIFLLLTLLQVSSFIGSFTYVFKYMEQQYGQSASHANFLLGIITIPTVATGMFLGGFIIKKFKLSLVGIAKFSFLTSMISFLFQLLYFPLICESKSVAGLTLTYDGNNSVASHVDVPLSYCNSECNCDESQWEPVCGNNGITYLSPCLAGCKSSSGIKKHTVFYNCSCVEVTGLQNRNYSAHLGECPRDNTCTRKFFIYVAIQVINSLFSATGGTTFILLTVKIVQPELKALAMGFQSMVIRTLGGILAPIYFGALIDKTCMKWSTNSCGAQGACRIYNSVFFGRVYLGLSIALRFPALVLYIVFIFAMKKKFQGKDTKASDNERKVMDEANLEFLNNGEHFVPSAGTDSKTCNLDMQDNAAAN
Procedure, shortened: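 HEK293 cells stably transfected with OATP1B1*1A, OATP1B3 or OATP2B1, plus wild-type cells, were seeded on poly-D-lysine plates. Culture was 48 h at 37°C in DMEM with 10% FBS, pyruvate, nonessential amino acids and GlutaMAX. Test compound was 1 µM for 2 min; rosuvastatin probe was 1 µM over 2–4 min. Cells were washed four times in ice-cold buffer and lysed in methanol with internal standard. Readouts were uptake ratio versus wild-type and glucuronide/probe ratio of ratios; mean ± SD, n=3 in one experiment.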

[1] = experiment 1, substrate concentration 0.5 µM

In the case of CC(C)c1nc(N(C)S(C)(=O)=O)nc(-c2ccc(F)cc2)c1/C=C/[C@@H](O)C[C@@H](O)CC(=O)O [Rosuvastatin], the “Uptake ratio as percentage of OATP1B1*14 in the same experiment” value (“Uptake ratio as percentage” for short) (OATP1B1*14; [1]) is reported as 100%, the “Uptake ratio as percentage” value (OATP1B1*14; experiment 2, substrate 1 µM) is reported as 100% and the “Uptake ratio (vs. wild‐type HEK293 cells)” value (OATP1B1*14; [1]) is reported as 15 ± 0.2. For the same compound, the “Uptake ratio (vs. wild‐type HEK293 cells)” value (OATP1B1*14; experiment 2, substrate 1 µM) was 40 ± 3.3, the “Uptake ratio (vs. wild‐type HEK293 cells)” value (OATP1B1*14; experiment 3, substrate 1 µM) was 85 ± 5.3 and the “Uptake ratio as percentage” value (OATP1B1*15; [1]) was 15%. For the same compound, the “Uptake ratio (vs. wild‐type HEK293 cells)” value (OATP1B1*15; [1]) was 2.3 ± 0.2, the “Uptake ratio as percentage” value (OATP1B1*15; experiment 2, substrate 1 µM) was 13% and the “Uptake ratio (vs. wild‐type HEK293 cells)” value (OATP1B1*15; experiment 2, substrate 1 µM) was 5.0 ± 0.2. The “Uptake ratio (vs. wild‐type HEK293 cells), probe” value (OATP1B3) was 69.8 ± 1.9.
